By IC50 is commonly meant the concentration at which inhibition is half-maximal.

Our source for the IC50 values is ChEMBL document CHEMBL1781970, “Synthesis and antiproliferative evaluation of 23-hydroxybetulinic acid derivatives” (Eur J Med Chem, 2011).

Holding throughout (format): functional, cell-based
In experiment [1] the test system is A-375. The experiment can be described thus: Antiproliferative activity against human A375 cells after 72 hrs by MTT assay. The settings on record: A-375, 72 h. The method, boiled down: (§1)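 Cells grown in RPMI 1640 with 10% FBS and 1% penicillin-streptomycin at 37 °C, 5% CO2, then seeded overnight in 96-well plates. Test compounds were dissolved in DMSO (doxorubicin control in PBS) and given at various concentrations for 72 h at 37 °C. MTT (5 mg/mL in PBS) was added for 4 h and OD read at 570 nm. IC50 was taken from dose-response curves; mean ± SD, ≥3 independent experiments.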

Experiment [2] has as its system MCF7. Nature of the experiment: Antiproliferative activity against human MCF7 cells after 72 hrs by MTT assay. The note with it: MCF7, 72 h. The procedure, abridged:
as §1
(In general: Formazan colour is commonly taken as a measure of viable cells.)

Experiment [3] deals with HeLa. The experiment can be described thus: Antiproliferative activity against human HeLa cells after 72 hrs by MTT assay. The method, boiled down: as §1
Experiment [4] has as its system B16. Nature of the experiment: Antiproliferative activity against mouse B16 cells after 72 hrs by MTT assay. The note with it: B16, 72 h. The procedure, abridged:
as §1

Experiment [5] has as its system HepG2. Nature of the experiment: Antiproliferative activity against human HepG2 cells after 72 hrs by MTT assay. The note with it: HepG2, 72 h. The procedure, abridged: as §1

As for `C=C(C)[C@@H]1CC[C@]2(C(=O)N3CCNCC3)CC[C@]3(C)[C@H](CC[C@@H]4[C@@]5(C)CC[C@H](O)[C@@](C)(CO)[C@@H]5CC[C@]43C)[C@@H]12`, the IC50 in experiment [1] came out at 2.3 µM; in experiment [2] it was 2.27 µM; in experiment [3], 7.12 µM; in experiment [4] it was 4.39 µM; in experiment [5], 8.85 µM.
In the same order, the values of `C=C(C)[C@@H]1CC[C@]2(C(=O)N3CCCCC3)CC[C@]3(C)[C@H](CC[C@@H]4[C@@]5(C)CC[C@H](O)[C@@](C)(CO)[C@@H]5CC[C@]43C)[C@@H]12` are 17.9 µM, 16.6 µM, 66.5 µM, 43.7 µM and 68.6 µM.
`C=C(C)[C@@H]1CC[C@]2(C(=O)N3CCNCC3)CC[C@]3(C)[C@H](CC[C@@H]4[C@@]5(C)CC[C@H](OC(C)=O)[C@@](C)(COC(C)=O)[C@@H]5CC[C@]43C)[C@@H]12`: the IC50 in experiment [1] amounted to 18.8 µM; in experiment [2], 4.89 µM; in experiment [3], 18.8 µM; in experiment [4] it was 13.1 µM; in experiment [5], 17.7 µM.
As for `C=C(CO)[C@@H]1CC[C@]2(C(=O)OC(C)C)CC[C@]3(C)[C@H](CC[C@@H]4[C@@]5(C)CC[C@H](O)[C@@](C)(CO)[C@@H]5CC[C@]43C)[C@@H]12`, the IC50 in experiment [1] was determined as 21.2 µM; in experiment [2] it was 16.6 µM; in experiment [3], 22.3 µM; in experiment [4], 38.6 µM; in experiment [5], 21 µM.
